# Assays:
# PANC-1 [1] = experiment: Effect on IGF2 gene expression in human PANC1 cells at 400 nM after 24 hrs by RNA sequence analysis relative to control; format: functional
# Summary of the method: (§1)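 PANC-1 (0.35 x 10^6) or MIA PaCa-2 (1.5 x 10^6) cells seeded overnight in 60 mm plates, then exposed to 400 nM compound for 6 or 24 h; untreated cells as controls. Cells were mycoplasma-free and STR-certified. Differential expression by RNA-seq, called at FDR < 0.1.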
# [2] = Binding affinity to 5'-FAM/3'-TAMRA labeled HSP90B promoter G-quadruplex DNA (unknown origin) assessed as change in melting temperature at 1 uM by FRET assay
# Summary of the method: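 FRET melting with FAM/TAMRA dual-labelled oligonucleotides at 400 nM, annealed at 95 °C for 10 min in 60 mM potassium cacodylate pH 7.4 and slowly cooled. Ligand final 1 μM; solution contains 50 mM K+. Fluorescence read every 0.5 °C over 30–100 °C with 30 s hold, excitation 450–495 nm and emission 515–545 nm. ΔTm from curve fitting, triplicate measurements.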
# MIA PaCa-2 [3] = experiment: Effect on mLST8 gene expression in human MIAPaCa2 cells at 400 nM after 6 hrs by RNA sequence analysis relative to control; format: functional
# Summary of the method: (§2)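 RNA-seq: cells seeded overnight in 60 mm plates (PANC-1 0.35 x 10^6, MIA PaCa-2 1.5 x 10^6 cells/well), then exposed to 400 nM compound for 6 or 24 h against untreated controls. Cell lines mycoplasma-free by RNA-capture ELISA and STR-profiled. Differentially expressed genes called at FDR < 0.1.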
# PANC-1 [4] = experiment: Effect on TEAD2 gene expression in human PANC1 cells at 400 nM after 6 hrs by RNA sequence analysis relative to control; format: functional; summary of the method: as §2
# PANC-1 [5] = experiment: Effect on PRKCZ gene expression in human PANC1 cells at 400 nM after 24 hrs by RNA sequence analysis relative to control; format: functional; summary of the method: as §2
# MIA PaCa-2 [6] = experiment: Effect on GLI1 gene expression in human MIAPaCa2 cells at 400 nM after 6 hrs by RNA sequence analysis relative to control; format: functional; summary of the method: as §1
# MIA PaCa-2 [7] = experiment: Effect on ULK1 gene expression in human MIAPaCa2 cells at 400 nM after 24 hrs by RNA sequence analysis relative to control; format: functional; summary of the method: as §2
# PANC-1 [8] = experiment: Effect on PAK1 gene expression in human PANC1 cells at 400 nM after 24 hrs by RNA sequence analysis relative to control; format: functional
# MIA PaCa-2 [9] = experiment: Effect on PFKL gene expression in human MIAPaCa2 cells at 400 nM after 6 hrs by RNA sequence analysis relative to control; format: functional
# PANC-1 [10] = experiment: Effect on PIK3R3 gene expression in human PANC1 cells at 400 nM after 24 hrs by RNA sequence analysis relative to control; format: functional
# PANC-1 [11] = experiment: Effect on SHANK2 gene expression in human PANC1 cells at 400 nM after 6 hrs by RNA sequence analysis relative to control; format: functional; summary of the method: as §2
# MIA PaCa-2 [12] = experiment: Antitumor activity against human MIAPaCa2 cells xenografted in CD-1 nude mouse assessed as change in tumor volume at 10 mg/kg, iv administered twice weekly for 4 weeks measured on day 29 relative to control; format: functional
# Summary of the method: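 Female CD-1 nude mice (2-3 months, 20−25 g) given 5 x 10^6 MIA PaCa-2 cells subcutaneously in right flank with Matrigel; dosing began once tumors were established (approx. 13 days, mean 0.05 cm3). Eight mice/group, IV in saline twice weekly for 28 days (8 doses) against a saline group. Tumors measured by calliper (length × width × height × π/6), with body weight. Student's t test.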
# PANC-1 [13] = experiment: Effect on ROBO3 gene expression in human PANC1 cells at 400 nM after 6 hrs by RNA sequence analysis relative to control; format: functional; summary of the method: as §2
# MIA PaCa-2 [14] = experiment: Effect on PLXNA1 gene expression in human MIAPaCa2 cells at 400 nM after 24 hrs by RNA sequence analysis relative to control; format: functional
# MIA PaCa-2 [15] = experiment: Effect on PARD6A gene expression in human MIAPaCa2 cells at 400 nM after 6 hrs by RNA sequence analysis relative to control; format: functional
# PANC-1 [16] = experiment: Effect on MAPK11 gene expression in human PANC1 cells at 400 nM after 6 hrs by RNA sequence analysis relative to control; format: functional
# MIA PaCa-2 [17] = experiment: Effect on SMO gene expression in human MIAPaCa2 cells at 400 nM after 6 hrs by RNA sequence analysis relative to control; format: functional; summary of the method: as §2
# MIA PaCa-2 [18] = experiment: Effect on PCK2 gene expression in human MIAPaCa2 cells at 400 nM after 6 hrs by RNA sequence analysis relative to control; format: functional
# MIA PaCa-2 [19] = experiment: Effect on IGF2 gene expression in human MIAPaCa2 cells at 400 nM after 6 hrs by RNA sequence analysis relative to control; format: functional; summary of the method: as §1
# PANC-1 [20] = experiment: Effect on PARD6A gene expression in human PANC1 cells at 400 nM after 6 hrs by RNA sequence analysis relative to control; format: functional
# MIA PaCa-2 [21] = experiment: Effect on TEAD3 gene expression in human MIAPaCa2 cells at 400 nM after 6 hrs by RNA sequence analysis relative to control; format: functional; summary of the method: as §2
# PANC-1 [22] = experiment: Effect on CBFA2T3 gene expression in human PANC1 cells at 400 nM after 6 hrs by RNA sequence analysis relative to control; format: functional; summary of the method: as §1
# PANC-1 [23] = experiment: Effect on mLST8 gene expression in human PANC1 cells at 400 nM after 24 hrs by RNA sequence analysis relative to control; format: functional; summary of the method: as §2
# MIA PaCa-2 [24] = experiment: Effect on GLI1 gene expression in human MIAPaCa2 cells at 400 nM after 24 hrs by RNA sequence analysis relative to control; format: functional; summary of the method: as §1
# PANC-1 [25] = experiment: Effect on TEAD4 gene expression in human PANC1 cells at 400 nM after 6 hrs by RNA sequence analysis relative to control; format: functional; summary of the method: as §2
# BXPC-3 = experiment: Growth inhibition of human BxPC3 cells after 96 hrs by SRB assay; format: functional, cell-based; conditions: BXPC-3, 96 h
# Summary of the method: (§3)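 Cell lines kept at 37 °C, 5% CO2 in medium with 10% FBS and 2 mM L-glutamine. Compound dissolved in water, filter-sterilised, 10 mM stock diluted into media. Growth read by 96 h sulforhodamine B assay, absorbance at 540 nm. IC50 taken from mean absorbance per concentration as % of untreated wells, >3 individual determinations with standard deviations.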
# MIA PaCa-2 [26] = experiment: Growth inhibition of human MIAPaCa2 cells after 96 hrs by SRB assay; format: functional, cell-based; conditions: MIA PaCa-2, 96 h; summary of the method: as §3
# PANC-1 [27] = experiment: Effect on PAK1 gene expression in human PANC1 cells at 400 nM after 6 hrs by RNA sequence analysis relative to control; format: functional
# PANC-1 [28] = experiment: Effect on GLI1 gene expression in human PANC1 cells at 400 nM after 24 hrs by RNA sequence analysis relative to control; format: functional; summary of the method: as §1
# PANC-1 [29] = experiment: Effect on IGF2 gene expression in human PANC1 cells at 400 nM after 6 hrs by RNA sequence analysis relative to control; format: functional; summary of the method: as §1
# MIA PaCa-2 [30] = experiment: Effect on TP73 gene expression in human MIAPaCa2 cells at 400 nM after 24 hrs by RNA sequence analysis relative to control; format: functional; summary of the method: as §2
structure (smiles),measurement,setting,value
O=C1c2ccc3c4c(c(NCCN5CCCC5)cc(c24)C(=O)N1CCCN1CCOCC1)C(=O)N(CCCN1CCOCC1)C3=O,log2FC,PANC-1 [1],-1.53
same,ΔTm,[2],12.7 °C
same,log2FC,MIA PaCa-2 [3],-0.76
same,log2FC,PANC-1 [4],-0.22
same,log2FC,PANC-1 [5],-1.23
same,log2FC,MIA PaCa-2 [6],-0.61
same,log2FC,MIA PaCa-2 [7],-0.6
same,log2FC,PANC-1 [8],-1.11
same,log2FC,MIA PaCa-2 [9],0
same,log2FC,PANC-1 [10],-0.54
same,log2FC,PANC-1 [11],-1.65
same,Activity,MIA PaCa-2 [12],-53.3%
same,log2FC,PANC-1 [13],-0.75
same,log2FC,MIA PaCa-2 [14],-1.56
same,log2FC,MIA PaCa-2 [15],-0.83
same,log2FC,PANC-1 [16],-0.38
same,log2FC,MIA PaCa-2 [17],-0.34
same,log2FC,MIA PaCa-2 [18],0.26
same,log2FC,MIA PaCa-2 [19],-2.72
same,log2FC,PANC-1 [20],-0.63
same,log2FC,MIA PaCa-2 [21],-1.06
same,log2FC,PANC-1 [22],-2.18
same,log2FC,PANC-1 [23],-1.72
same,log2FC,MIA PaCa-2 [24],-0.64
same,log2FC,PANC-1 [25],-0.23
same,IC50,BXPC-3,19 nM
same,IC50,MIA PaCa-2 [26],7 nM
same,log2FC,PANC-1 [27],-0.54
same,log2FC,PANC-1 [28],-0.57
same,log2FC,PANC-1 [29],-1.15
same,log2FC,MIA PaCa-2 [30],-1.19

# Source: ChEMBL document CHEMBL4020827, “Targeting Multiple Effector Pathways in Pancreatic Ductal Adenocarcinoma with a G-Quadruplex-Binding Small Molecule” (J Med Chem, 2018)
